According to ChEMBL document CHEMBL1130202, “Biologically active heteroarotinoids exhibiting anticancer activity and decreased toxicity” (J Med Chem, 1997):
Calls of active or inactive are those of the source. No cut-off for these calls is given here.

How the values were obtained:
Mus musculus [1] = experiment: Fracture incidents in mouse at 0.8 mg/kg/day; 0/16
Mus musculus [2] = experiment: Effect of compound on thymus to body weight ratios in mice at 0.2 mg/kg/day dose; all the animals died by day 65; format: functional, organism-based
In short: (§1)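 Male B6D2F1 mice were dosed daily by gavage in corn oil, with TTNPB given at 0.1–0.8 or 0.01/0.05 mg/kg/day. Thymus-to-body weight ratio (×1000) was taken at necropsy on day 65 against vehicle 1, or on day 25 for the 0.01/0.05 groups against vehicle 2. Mean ± SD of 4–8 animals, reported as % difference from vehicle.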

Mus musculus [3] = experiment: Effect of compound on thymus to body weight ratios in mice at 0.8 mg/kg/day dose; all the animals died by day 65; format: functional, organism-based
In short: as §1

Mus musculus [4] = experiment: Enlarged lymph in gross pathological observations with hypervitaminosis A in mice at 0.05 mg/kg/day dose with gross observations/total number of animals in group; 8/8; format: functional, organism-based
Mus musculus [5] = experiment: Average number of fractures per mouse at 0.05 mg/kg/day
Mus musculus [6] = experiment: Avoiding pressure on limbs at 0.1 mg/kg/day dose in mice hypervitaminosis; 0/16; format: functional, organism-based; details: Limb
Mus musculus [7] = experiment: Alopecia observed at 0.2 mg/kg/day dose with hypervitaminosis; 10/16; format: functional, organism-based
Mus musculus [8] = experiment: Skin scaling at 0.05 mg/kg/day in mice with hypervitaminosis; 8/8; format: functional, organism-based
Mus musculus [9] = experiment: Effects of retinoids on thymus to body weight ratios in mice at 0.01 mg/kg/day dose
Mus musculus [10] = experiment: Fracture incidents in mouse at 0.1 mg/kg/day
Mus musculus [11] = experiment: Effect of compound on thymus to body weight ratios in mice at 0.1 mg/kg/day dose; all the animals died by day 65; format: functional, organism-based
In short: as §1

Mus musculus [12] = experiment: Average number of fractures per mouse at 0.1 mg/kg/day
Mus musculus [13] = organism: Mus musculus; experiment: Effect of compound on serum triglycerides levels in mice at mid dose 2 on day 29; format: functional
In short: (§2)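 Male B6D2F1 mice were gavaged daily with compound in corn oil at low, mid 1, mid 2 or high dose. Serum triglycerides and circulating white blood cells were measured on the stated day (8, 29, 36, 65). Values are group mean ± SD expressed as % relative to corn-oil vehicle, with significance at p ≤ 0.05.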

Mus musculus [14] = organism: Mus musculus; experiment: Fracture incidence in mouse at low dose; 0/8
Mus musculus [15] = organism: Mus musculus; experiment: Compound total dose to termination (day 25/65) in mid dose 1; format: functional
In short: (§3)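 Male B6D2F1 mice given daily oral gavage in corn oil; dosages increased during the study (day 30 or day 51 depending on compound). Cumulative dose in mg/kg administered up to termination (day 65, or day 25 for TTNPB 0.01/0.05 mg/kg/day groups).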

Mus musculus [16] = organism: Mus musculus; experiment: Effect of compound on serum triglycerides levels in mice at mid dose 1 on day 8; format: functional
In short: as §2

Mus musculus [17] = organism: Mus musculus; experiment: Skin scaling in mice at low dose with Hypervitaminosis; 0/16; format: functional, organism-based
In short: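 Male B6D2F1 mice were dosed daily by gavage in corn oil and observed for skin scaling of the ears, mouth, nose, eyelids, feet, tail or ventral body. Results are given as affected animals over animals in the group, with the day of first observation.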

Mus musculus [18] = organism: Mus musculus; experiment: Compound total dose to termination (day 25/65) in high dose; format: functional
In short: as §3

Mus musculus [19] = organism: Mus musculus; experiment: Avoiding pressure on limbs in mice at low dose with Hypervitaminosis; 0/16; format: functional, organism-based; details: Limb
Mus musculus [20] = organism: Mus musculus; experiment: Effect of compound on Spleen to body weight ratios in mice at high dose on day 65; format: functional
In short: (§4)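 Male B6D2F1 mice dosed daily by gavage with compound in corn oil; vehicle 1 (corn oil) controls run to termination on day 65. Low, mid 1, mid 2 and high dose groups, with dosage increases partway through the study. Organ-to-body weight ratios (×1000) taken at necropsy on day 65, reported as mean ± SD for 4 to 8 animals and as % difference from vehicle.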

[21] = Mortality rate in mice in high dose; format: ADME; details: mouse, in vivo
In short: (§5)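 Male B6D2F1 mice given compound daily by gavage in corn oil at the stated dose levels, with corn oil vehicle controls. Deaths counted as animals found dead or sacrificed moribund, with day(s) of death recorded. Heteroarotinoid groups ran to day 65 and low-dose reference groups to day 25.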

Mus musculus [22] = organism: Mus musculus; experiment: Compound total dose to termination (day 25/65) in low dose; format: functional
In short: as §3

Mus musculus [23] = organism: Mus musculus; experiment: Effect of compound on serum triglycerides levels in mice at low dose on day 8; format: functional
In short: as §2

Mus musculus [24] = organism: Mus musculus; experiment: Fracture incidence in mouse at mid dose 1; 0/8
Mus musculus [25] = organism: Mus musculus; experiment: Enlarged spleen in Gross pathological observations in mice with hypervitaminosis A at high dose with gross observations/total number of mice in group; 0/16; format: functional, organism-based
Mus musculus [26] = organism: Mus musculus; experiment: Avoiding pressure on limbs in mice at mid dose 2 with Hypervitaminosis; 0/16; format: functional, organism-based; details: Limb
Mus musculus [27] = organism: Mus musculus; experiment: Effect of compound on serum triglycerides levels in mice at low dose on day 29; format: functional
In short: (§6)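 Male B6D2F1 mice dosed daily by oral gavage in corn oil at low, mid 1, mid 2 or high dose. Blood sampled on set days (8, 29, 36, 65) for clinical chemistry, serum alkaline phosphatase and triglycerides. Group mean ± SD reported as % relative to vehicle 1; significance p < 0.05 versus corn oil vehicle.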

[28] = Mortality rate in mice in low dose; format: ADME; details: mouse, in vivo
In short: as §5

Mus musculus [29] = organism: Mus musculus; experiment: Effect of compound on serum Alkaline phosphatase levels in mice at high dose on day 29; format: functional
In short: as §6

Mus musculus [30] = organism: Mus musculus; experiment: Effect of compound on thymus to body weight ratios in mice at high dose on day 65; format: functional
In short: as §1

Mus musculus [31] = organism: Mus musculus; experiment: Effect of compound on adrenal to body weight ratios in mice at high dose on day 65; format: functional
In short: as §4

Mus musculus [32] = organism: Mus musculus; experiment: Effect of compound on white blood cells levels in mice at high dose on day 65; format: functional
In short: as §2

Mus musculus [33] = organism: Mus musculus; experiment: Enlarged lymph in gross pathological observations in mice with hypervitaminosis A in mice at high dose with gross observations/total number of mice in group; 1/16; format: functional, organism-based
[34] = (§7) Mortality rate in mice in mid dose 2; format: ADME; details: mouse, in vivo
In short: as §5

[35] = Mortality rate in mice in mid dose 1; format: ADME; details: mouse, in vivo
In short: as §5

Mus musculus [36] = organism: Mus musculus; experiment: Effect of compound on serum triglycerides levels in mice at low dose on day 36; format: functional
In short: as §6

Mus musculus [37] = organism: Mus musculus; experiment: Effect of compound on serum Alkaline phosphatase levels in mice at high dose on day 65; format: functional
In short: as §6

Mus musculus [38] = organism: Mus musculus; experiment: Effect of compound on serum triglycerides levels in mice at mid dose 2 on day 8; format: functional
In short: as §2

Mus musculus [39] = organism: Mus musculus; experiment: Effect of compound on Spleen to body weight ratios in mice at low dose on day 65; format: functional
In short: as §4

Mus musculus [40] = organism: Mus musculus; experiment: Effect of compound on serum Alkaline phosphatase levels in mice at mid dose 1 on day 65; format: functional
In short: as §6

Mus musculus [41] = organism: Mus musculus; experiment: Average number of fractures per mouse at mid dose 1
Mus musculus [42] = organism: Mus musculus; experiment: as §7; format: functional
In short: as §5

Mus musculus [43] = organism: Mus musculus; experiment: Compound toxicity determined by total dose to termination (day 25/65) in mid dose 2; format: functional
Mus musculus [44] = organism: Mus musculus; experiment: Fracture incidence in mouse at high dose; 4/7
Mus musculus [45] = organism: Mus musculus; experiment: Effect of compound on white blood cells levels in mice at low dose on day 65; format: functional
In short: as §2

Compound	Activity (Mus musculus [13])	Activity (Mus musculus [14])	Total dose (Mus musculus [15]) [mg/kg]	Activity (Mus musculus [16])	Activity (Mus musculus [17])	Total dose (Mus musculus [18]) [mg/kg]	Activity (Mus musculus [19])	Activity (Mus musculus [20])	Mortality [21]	Total dose (Mus musculus [22]) [mg/kg]	Activity (Mus musculus [23])	Activity (Mus musculus [24])	Activity (Mus musculus [25])	Activity (Mus musculus [26])	Activity (Mus musculus [27])	Mortality [28]	Activity (Mus musculus [29])	Activity (Mus musculus [30])	Activity (Mus musculus [31])	Activity (Mus musculus [32])	also measured
C/C(=C\c1ccc(C(=O)O)cc1)c1ccc2c(c1)C(C)(C)CCC2(C)C																					Activity (Mus musculus [1]): inactive; Activity (Mus musculus [2]): Toxic; Activity (Mus musculus [3]): Toxic; Activity (Mus musculus [4]): Active; Activity (Mus musculus [5]): 3.3; Activity (Mus musculus [6]): inactive; Activity (Mus musculus [7]): Weak activity; Activity (Mus musculus [8]): Active; Activity (Mus musculus [9]): Toxic; Activity (Mus musculus [10]): 5.7; Activity (Mus musculus [11]): Toxic; Activity (Mus musculus [12]): 2
CC(/C=C/C=C(\C)c1ccc2c(c1)C(C)(C)CCS2)=C\C(=O)O	153.4	inactive	414.2	97.6	inactive	3106.5	inactive	2.6	0 day of death	207.1	97.5	inactive	inactive	inactive	176.4	0 day of death	94.6	1.5	2.6	4.18	Activity (Mus musculus [33]): inactive; Mortality [34]: 0 day of death; Mortality [35]: 1 day of death; Activity (Mus musculus [36]): 194.9; Activity (Mus musculus [37]): 159
CC(/C=C/C=C(\C)c1ccc2c(c1)C(C)(C)CCO2)=C\C(=O)O	159.3	inactive	414.2	97.2	inactive	3106.5	inactive	3		207.1	96.8	inactive	inactive	inactive	179.4			1.3	0.4	3.7	Activity (Mus musculus [38]): 112.3; Activity (Mus musculus [39]): 2.3; Activity (Mus musculus [40]): 127.1; Activity (Mus musculus [41]): 0; Activity (Mus musculus [33]): inactive; Mortality (Mus musculus [42]): 0 day of death; Activity (Mus musculus [36]): 187.1; Activity (Mus musculus [37]): 156.8
C/C(=C\c1ccc(C(=O)O)cc1)c1ccc2c(c1)C(C)(C)CCO2									8 day of death							0 day of death	103.1				Activity (Mus musculus [39]): 3.6; Activity (Mus musculus [40]): 123.1; Activity (Mus musculus [41]): 1.9; Total dose (Mus musculus [43]): 588.4 mg/kg; Mortality [34]: 4 day of death; Mortality [35]: 0 day of death; Activity (Mus musculus [44]): Weak activity; Activity (Mus musculus [45]): 4.27
